Laboratory results from ChEMBL document CHEMBL1781962, “Development of Fluorescent Ligands for the Human 5-HT1A Receptor” (ACS Med Chem Lett, 2010).
One block for each compound: values may come before it. Calls of active or inactive are those of the source. No cut-off for these calls is given here.

Assays:
[1] = biological target: T1, 5-hydroxytryptamine receptor 1A (Homo sapiens, UniProt P08908); assay: Displacement of [3H]8-OH-DPAT from human 5HT1A receptor expressed in EBNA gene-positive HEK293 cells after 120 mins; format: cell-based
T1 sequence (P08908 whole entry): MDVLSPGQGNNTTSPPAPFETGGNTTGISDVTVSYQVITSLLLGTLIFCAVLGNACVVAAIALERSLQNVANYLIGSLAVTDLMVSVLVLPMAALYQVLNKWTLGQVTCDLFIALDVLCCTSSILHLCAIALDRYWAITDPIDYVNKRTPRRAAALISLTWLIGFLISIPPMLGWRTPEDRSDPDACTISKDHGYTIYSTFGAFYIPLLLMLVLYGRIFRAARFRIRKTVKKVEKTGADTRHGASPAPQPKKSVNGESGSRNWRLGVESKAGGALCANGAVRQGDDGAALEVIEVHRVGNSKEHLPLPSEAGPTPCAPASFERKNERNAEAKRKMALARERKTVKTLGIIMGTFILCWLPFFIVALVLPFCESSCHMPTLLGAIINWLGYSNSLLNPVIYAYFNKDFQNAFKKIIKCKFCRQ
Outline: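 Radioligand competition binding with [3H]-8-hydroxy-DPAT on membranes from transfected HEK-293 EBNA cells expressing h5-HT1AR. Buffer was 50 mM Tris-HCl, 0.5 mM MgSO4, pH 7.4. Ki was obtained from IC50 by the Cheng-Prusoff equation. Values are means ± SEM of 2–4 independent experiments, each run in triplicate.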

[2] = biological target: 5-hydroxytryptamine receptor 5A (Homo sapiens) (UniProt P47898); assay: Binding affinity to human 5HT5A receptor at 1 uM by radioligand displacement assay
5-hydroxytryptamine receptor 5A (Homo sapiens), sequence (P47898 whole entry): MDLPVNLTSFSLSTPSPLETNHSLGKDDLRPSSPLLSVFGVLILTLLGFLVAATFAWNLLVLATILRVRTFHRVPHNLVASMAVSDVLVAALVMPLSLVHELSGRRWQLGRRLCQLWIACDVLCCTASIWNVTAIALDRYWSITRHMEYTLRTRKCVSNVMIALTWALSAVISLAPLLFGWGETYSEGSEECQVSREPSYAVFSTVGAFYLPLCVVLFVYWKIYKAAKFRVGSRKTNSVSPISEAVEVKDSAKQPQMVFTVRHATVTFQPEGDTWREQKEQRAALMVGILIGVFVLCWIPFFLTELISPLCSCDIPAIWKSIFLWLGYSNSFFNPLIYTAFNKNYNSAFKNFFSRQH
Outline: (§1)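 Selectivity screen by radioligand binding at the 5-HT2A, 5-HT4e, 5-HT5a, 5-HT6 and 5-HT7 receptors. Test compound was used at a single concentration of 1 μM. Read-out was percent displacement of the corresponding radioligand.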

[3] = biological target: 5-hydroxytryptamine receptor 6 (Homo sapiens) (UniProt P50406); assay: Displacement of [3H]LSD from human 5HT6 receptor expressed in HEK293 cells after 120 mins by radioligand displacement assay; format: cell-based; outline: as §1
5-hydroxytryptamine receptor 6 (Homo sapiens), sequence (P50406 whole entry): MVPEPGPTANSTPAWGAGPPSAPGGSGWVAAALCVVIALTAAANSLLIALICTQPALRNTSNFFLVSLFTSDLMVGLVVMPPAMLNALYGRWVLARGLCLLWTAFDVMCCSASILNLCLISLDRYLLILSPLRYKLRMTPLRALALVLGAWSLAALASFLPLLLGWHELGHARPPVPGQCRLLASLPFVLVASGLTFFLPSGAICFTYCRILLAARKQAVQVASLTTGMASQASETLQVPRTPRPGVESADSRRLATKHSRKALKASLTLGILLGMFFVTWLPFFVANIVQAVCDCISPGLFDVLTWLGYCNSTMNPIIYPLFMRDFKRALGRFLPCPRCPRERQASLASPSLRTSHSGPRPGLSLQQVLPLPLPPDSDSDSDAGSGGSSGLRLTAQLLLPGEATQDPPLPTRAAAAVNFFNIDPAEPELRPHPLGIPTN

[4] = biological target: 5-hydroxytryptamine receptor 4 (Homo sapiens) (UniProt Q13639); assay: Binding affinity to human 5-HT4e receptor at 1 uM by radioligand displacement assay; outline: as §1
5-hydroxytryptamine receptor 4 (Homo sapiens), sequence (Q13639 whole entry): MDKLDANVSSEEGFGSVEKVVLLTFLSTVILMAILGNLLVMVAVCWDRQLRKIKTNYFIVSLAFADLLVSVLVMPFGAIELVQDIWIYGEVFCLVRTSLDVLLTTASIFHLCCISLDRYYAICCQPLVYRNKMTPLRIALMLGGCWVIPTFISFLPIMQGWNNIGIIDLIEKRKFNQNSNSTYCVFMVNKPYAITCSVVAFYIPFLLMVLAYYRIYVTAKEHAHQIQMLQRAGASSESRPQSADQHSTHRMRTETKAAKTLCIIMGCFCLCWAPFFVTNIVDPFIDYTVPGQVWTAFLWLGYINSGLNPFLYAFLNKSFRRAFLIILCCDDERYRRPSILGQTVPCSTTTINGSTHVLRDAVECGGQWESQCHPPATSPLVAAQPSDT

[5] = biological target: 5-hydroxytryptamine receptor 2A (Homo sapiens) (UniProt P28223); assay: Binding affinity to human 5HT2A receptor at 1 uM by radioligand displacement assay; outline: as §1
5-hydroxytryptamine receptor 2A (Homo sapiens), sequence (P28223 whole entry): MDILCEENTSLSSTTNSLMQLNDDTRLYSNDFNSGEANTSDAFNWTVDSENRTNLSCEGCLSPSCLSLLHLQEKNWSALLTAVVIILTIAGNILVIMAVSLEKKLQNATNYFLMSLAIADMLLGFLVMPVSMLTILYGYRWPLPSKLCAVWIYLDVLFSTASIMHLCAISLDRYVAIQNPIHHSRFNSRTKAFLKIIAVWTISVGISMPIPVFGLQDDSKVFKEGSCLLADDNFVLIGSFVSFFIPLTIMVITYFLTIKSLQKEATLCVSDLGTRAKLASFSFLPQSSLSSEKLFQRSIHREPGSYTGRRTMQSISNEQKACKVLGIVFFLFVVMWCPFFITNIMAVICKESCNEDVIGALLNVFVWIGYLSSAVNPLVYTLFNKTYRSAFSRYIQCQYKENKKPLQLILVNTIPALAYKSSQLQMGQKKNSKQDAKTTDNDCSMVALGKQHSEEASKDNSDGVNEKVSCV

[6] = biological target: 5-hydroxytryptamine receptor 7 (Homo sapiens) (UniProt P34969); assay: Displacement of [3H]LSD from human 5HT7 receptor expressed in HEK293 cells at 1 uM after 120 mins by scintillation counting; format: cell-based; outline: as §1
5-hydroxytryptamine receptor 7 (Homo sapiens), sequence (P34969 whole entry): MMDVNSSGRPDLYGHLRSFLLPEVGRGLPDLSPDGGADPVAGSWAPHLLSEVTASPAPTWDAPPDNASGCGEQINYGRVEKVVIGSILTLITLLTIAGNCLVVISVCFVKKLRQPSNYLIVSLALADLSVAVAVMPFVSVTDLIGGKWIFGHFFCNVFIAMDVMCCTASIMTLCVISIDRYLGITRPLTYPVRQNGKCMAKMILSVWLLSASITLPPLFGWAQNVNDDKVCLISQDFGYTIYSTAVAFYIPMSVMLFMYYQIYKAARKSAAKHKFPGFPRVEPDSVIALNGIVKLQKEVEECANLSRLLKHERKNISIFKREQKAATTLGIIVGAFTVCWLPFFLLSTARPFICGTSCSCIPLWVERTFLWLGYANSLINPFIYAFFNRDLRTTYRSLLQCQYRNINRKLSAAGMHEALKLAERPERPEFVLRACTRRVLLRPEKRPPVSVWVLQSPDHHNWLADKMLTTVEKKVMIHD

[7] = biological target: T1, 5-hydroxytryptamine receptor 1A; assay: Binding affinity to human 5HT1A receptor expressed in HEK-293 EBNA cell membranes by [3H]-8-hydroxy-DPAT radioligand binding

SMILES: O=C1C2CCCN2C(=O)N1CCCCN1CCN(c2cccc3ccccc23)CC1 (stereo not drawn)
- Ki [1]: 2.4 nM

SMILES: CN(C)S(=O)(=O)c1cccc2c(N3CCN(CCCCN4C(=O)C5CCCN5C4=O)CC3)cccc12 (stereo not drawn)
- Ki [1]: 350 nM

SMILES: CN(C)S(=O)(=O)c1ccc2c(N3CCN(CCCCN4C(=O)C5CCCN5C4=O)CC3)cccc2c1 (stereo not drawn)
- Ki [1]: 98 nM

SMILES: COc1ccccc1N1CCN(CCCCN2C(=O)C3CCCN3C2=O)CC1 (stereo not drawn)
- Ki [1]: 5.5 nM

SMILES: CN(C)c1cccc2c(S(=O)(=O)N3CCN(CCCCN4C(=O)C5CCCN5C4=O)CC3)cccc12 (stereo not drawn)
- Ki [1]: > 1000 nM

SMILES: CN(C)S(=O)(=O)c1ccc2cccc(N3CCN(CCCCN4C(=O)C5CCCN5C4=O)CC3)c2c1 (stereo not drawn)
- Ki [1]: 2.4 nM

Other lines, results leading:

- Ki [1]: 9 nM
SMILES: COc1ccccc1N1CCN(CCCCN2C(=O)N3CCCC3(CCCCNCCCCCNS(=O)(=O)c3cccc4c(N(C)C)cccc34)C2=O)CC1 (stereo not drawn)

- Ki [1]: 7 nM
SMILES: COc1ccccc1N1CCN(CCCCN2C(=O)N3CCCC3(CCNCCCCCNS(=O)(=O)c3cccc4c(N(C)C)cccc34)C2=O)CC1 (stereo not drawn)

- Ki [1]: 11 nM
SMILES: COc1ccccc1N1CCN(CCCCN2C(=O)N3CCCC3(CCCCNS(=O)(=O)c3cccc4c(N(C)C)cccc34)C2=O)CC1 (stereo not drawn)

- Activity [2]: > 80%
- Ki [1]: 2 nM
- Activity [3]: inactive
- Activity [4]: inactive
- Activity [5]: > 80%
- Activity [6]: > 80%
- Ki [7]: 38 nM
SMILES: CN(C)c1cccc2c(S(=O)(=O)NCCCCC34CCCN3C(=O)N(CCCCN3CCN(c5cccc6ccccc56)CC3)C4=O)cccc12 (stereo not drawn)

- Ki [1]: 5 nM
SMILES: CN(C)c1cccc2c(S(=O)(=O)NCCCCCCCC34CCCN3C(=O)N(CCCCN3CCN(c5cccc6ccccc56)CC3)C4=O)cccc12 (stereo not drawn)

- Ki [1]: 15 nM
SMILES: COc1ccccc1N1CCN(CCCCN2C(=O)N3CCCC3(CCCCCCCNS(=O)(=O)c3cccc4c(N(C)C)cccc34)C2=O)CC1 (stereo not drawn)
